Reference: the M2OR odorant receptor database

biological target: T1, OR2J2 (Homo sapiens) (UniProt O76002); details: stereoisomer not certain
T1 sequence (whole entry): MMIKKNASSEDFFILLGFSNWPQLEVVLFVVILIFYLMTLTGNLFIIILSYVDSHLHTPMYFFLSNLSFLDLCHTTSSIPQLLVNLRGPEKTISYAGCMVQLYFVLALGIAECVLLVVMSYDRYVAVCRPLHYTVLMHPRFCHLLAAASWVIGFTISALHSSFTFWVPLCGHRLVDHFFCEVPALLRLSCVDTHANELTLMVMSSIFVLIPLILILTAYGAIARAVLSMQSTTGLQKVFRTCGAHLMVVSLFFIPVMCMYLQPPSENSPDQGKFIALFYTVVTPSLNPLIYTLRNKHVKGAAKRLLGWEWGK
Procedure, shortened: (§1)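 Assay methods differ from source to source, frequently being transient luciferase assays in mammalian cell lines. For each receptor–molecule pair, the label responsive (active) applies when the original authors judged the measured signal statistically different from baseline, and non-responsive (inactive) applies otherwise.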

Odorant receptor agonist call, active:
CCCCCCCCO, CCCCCCCO, CCCCCCCCCO

Odorant receptor agonist call, inactive:
CCCCOC(=O)C(C)OC(=O)CCC (stereo unspecified), CCCCCCC(=O)[O-].[H+], CCCCC(=O)CC, CCOC(=O)C(C)C, C=CCOC(=O)CCCCCC, CCCCC(=O)O, CCCCCCCC(=O)[O-].[H+], CCCCCCCC(C)=O, CC(C)=CCCC(C)=CCO, CC(=O)OCc1ccccc1, CCC(=O)O, CCCCCCCCCS, CCCCCCCCCC(=O)[O-].[H+], CCCCC(C)=O, CCCCCCO, CCCCCCOC(C)=O, CC12CCC(CC1=O)C2(C)C (stereo unspecified), CCCCCOC(=O)CCCCC, CCCCCC=O, C=C(C)C1CCC(C)C(=O)C1 (stereo unspecified), CCCCCCCCS

biological target: T2, OR2L13 (Homo sapiens) (UniProt Q8N349); details: stereoisomer not certain
T2 sequence (whole entry): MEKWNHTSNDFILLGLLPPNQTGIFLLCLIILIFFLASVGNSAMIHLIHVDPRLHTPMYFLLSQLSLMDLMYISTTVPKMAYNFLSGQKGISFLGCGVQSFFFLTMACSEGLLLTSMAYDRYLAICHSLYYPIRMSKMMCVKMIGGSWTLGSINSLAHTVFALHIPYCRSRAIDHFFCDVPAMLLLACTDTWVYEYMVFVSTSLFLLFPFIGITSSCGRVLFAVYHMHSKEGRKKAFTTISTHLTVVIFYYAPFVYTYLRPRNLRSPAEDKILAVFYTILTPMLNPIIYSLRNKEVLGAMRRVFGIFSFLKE
Procedure, shortened: as §1

Odorant receptor agonist call, inactive:
CCCCCCC(=O)[O-].[H+], CC(C=O)Cc1ccc(C(C)(C)C)cc1 (stereo unspecified), CCCC(=O)CC, CCCCCCCCCCCCCC(=O)OC, CCCCCCCCCCCC(=O)OCC, Cc1cccc(C)c1C, CCCCCCCCCCCCCC(=O)OCC, CCCCCCCCCCCCCCC(=O)O, CCCCCCCCO, CC(C)=CCCC(C)=CCO, CCC(=O)O, CCCCCCCCCCCCCCCCCC(=O)[O-].[H+], CCCCCCCCCCCCCCCCCC(=O)OC, CCCCCCCCCC(=O)OC, CCCCCCCCCCCC(=O)O, CCC(O)CC

biological target: T3, OR2M3 (Homo sapiens) (UniProt Q8NG83); details: stereoisomer not certain
T3 sequence (whole entry): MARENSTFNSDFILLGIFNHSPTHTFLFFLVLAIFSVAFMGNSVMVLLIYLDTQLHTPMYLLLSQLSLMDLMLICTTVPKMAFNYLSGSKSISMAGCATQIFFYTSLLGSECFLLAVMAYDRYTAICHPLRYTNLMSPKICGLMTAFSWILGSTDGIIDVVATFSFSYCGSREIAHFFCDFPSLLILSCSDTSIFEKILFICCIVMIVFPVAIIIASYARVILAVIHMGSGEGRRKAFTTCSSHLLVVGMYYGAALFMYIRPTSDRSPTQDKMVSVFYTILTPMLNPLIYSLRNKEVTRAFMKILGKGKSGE
Procedure, shortened: as §1

Odorant receptor agonist call, inactive:
CCOC(=O)C(C)C, CCCCC(=O)O, CCCCCCCC(=O)[O-].[H+], CCCCCCCC(C)=O, CC(C)=CCCC(C)=CCO, CCC(=O)O, CCCCCCCCCC(=O)[O-].[H+], CCCCCCO, CCCCCCOC(C)=O, CCCCCCCCCO, CCCCCC=O
